Data: ChEMBL document CHEMBL1153444, “Discovery of dual inhibitors targeting both HIV-1 capsid and human cyclophilin A to inhibit the assembly and uncoating of the viral capsid” (Bioorg Med Chem, 2009)

Legend:
[1] = tested on: Simian immunodeficiency virus; test: Antiviral activity against SIV in human CEM cells assessed as inhibition of virus-induced cytopathogenicity; type: functional, organism-based, CCRF-CEM; conditions: ccrf-cem
How it was run: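 SIV syncytium assay in CEM174 cells (2 × 10⁵ cells/ml) infected with 100 TCID₅₀ SIV per well alongside serial compound dilutions. Cultures were kept 5 days at 37 °C in humidified 5% CO₂, then giant-cell formation was scored microscopically. EC₅₀ is the concentration protecting cells from SIV cytopathogenicity by 50%.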

[2] = tested on: Simian immunodeficiency virus; test: Antiviral activity against SIV in human CEM cells assessed as inhibition of virus-induced cytopathogenicity at 10 uM; type: functional, CCRF-CEM; set-up: scale not given: the % may be the effect or the level left

For C/C=C/C[C@@H](C)[C@@H](O)[C@H]1C(=O)N[C@@H](CC)C(=O)N(C)CC(=O)N(C)[C@@H](CC(C)C)C(=O)N[C@@H](C(C)C)C(=O)N(C)[C@@H](CC(C)C)C(=O)N[C@@H](C)C(=O)N[C@H](C)C(=O)N(C)[C@@H](CC(C)C)C(=O)N(C)[C@@H](CC(C)C)C(=O)N(C)[C@@H](C(C)C)C(=O)N1C [CYCLOSPORINE], the EC50 [1] was “Not Active” and the Activity [2] was <10%.
